{"data": "Published values gathered from unrelated publications", "target": "Dual specificity mitogen-activated protein kinase kinase 2 (MAP2K2, Homo sapiens, UniProt P36507)", "note": "Lines come from different studies, so protocols differ."}
{"Compound": "CC(=O)N1CCC(c2ccc(C(=O)NC(=N)N)cc2C(F)(F)F)CC1", "read-out": "cell-free assay", "technique": "competition with immobilised ligand", "tested at": "1 µM", "remaining binding [%]": 96}
{"Compound": "C[C@H]1CCN(c2nccc(-c3cnn4ncccc34)n2)C1", "read-out": "binding", "tested at": "1 µM", "remaining binding [%]": 100}
{"Compound": "O=C(Nc1cccnn1)N1CC(C/C=C/c2cncc(Oc3ccc(C(F)(F)F)cn3)n2)C1", "read-out": "cell-free assay", "technique": "competition with immobilised ligand", "tested at": "1 µM", "remaining binding [%]": 95}
{"Compound": "CN(C)c1ncc(F)c(-c2cnn3ncccc23)n1", "read-out": "binding", "tested at": "1 µM", "remaining binding [%]": 74}
{"Compound": "N#Cc1ccccc1CSc1nnc2c(n1)[nH]c1ccccc12", "read-out": "binding", "technique": "competition with immobilised ligand", "tested at": "10 µM", "remaining binding [%]": 87}
{"Compound": "Cc1cnc(Nc2ccc(C(=O)N3CCC(N4CCCC4)CC3)cc2)nc1-c1cc2ccccc2s1", "read-out": "binding", "technique": "competition with immobilised ligand", "tested at": "1 µM", "remaining binding [%]": 26}
{"Compound": "CC1CCCN1c1nccc(-c2cnn3ncccc23)n1 (stereo not drawn)", "read-out": "binding", "tested at": "1 µM", "remaining binding [%]": 96}
{"Compound": "CN(C)CC#Cc1ccc(OCCCc2sc(N3CCc4cccc(C(=O)Nc5nc6ccccc6s5)c4C3)nc2C(=O)O)c(F)c1", "read-out": "cell-free assay", "technique": "competition with immobilised ligand", "tested at": "1 µM", "remaining binding [%]": 100}
{"Compound": "C=CC(=O)N1CCC(C(=O)NCC(=O)N2CCN(c3nc(-c4cnc(N)nc4C(F)F)nc(N4CCOCC4)n3)CC2)CC1", "read-out": "binding", "technique": "competition with immobilised ligand", "tested at": "1 µM", "remaining binding [%]": 59}
{"Compound": "C[C@@H]1CN(c2ccc3ncc(-c4ccc5[nH]nc(C6CC6)c5c4)n3n2)C[C@H](C)O1", "read-out": "binding", "technique": "competition with immobilised ligand", "tested at": "50 nM", "remaining binding [%]": 72}
{"Compound": "CO[C@@H](C)c1c(Nc2ccc([C@@H](N(C)C(=O)C3CCS(=O)(=O)CC3)C(F)(F)F)cc2)cnc2cc(Cl)nn12", "read-out": "cell-free assay", "technique": "competition with immobilised ligand", "tested at": "1 µM", "remaining binding [%]": 97}
{"Compound": "O=C(NCCCN1CCOCC1)c1ccc(Nc2ncc(Cl)c(-c3ccc(Cl)s3)n2)cc1", "read-out": "binding", "technique": "competition with immobilised ligand", "tested at": "1 µM", "remaining binding [%]": 59}
{"Compound": "CCN1CCN(Cc2ccc(C(=O)Nc3ccc(C)c(Oc4ccc5c(c4)CC(=O)N5)c3)cc2C(F)(F)F)CC1", "read-out": "binding", "technique": "competition with immobilised ligand", "tested at": "1 µM", "remaining binding [%]": 100}
{"Compound": "Cc1c(NC(=O)c2cc(C(N)=O)nc3cc(F)ccc23)c(C(F)(F)F)nn1Cc1ccc(C(C)(C)C)cc1", "read-out": "cell-free assay", "technique": "competition with immobilised ligand", "tested at": "1 µM", "remaining binding [%]": 100}
{"Compound": "COc1ccnn2ncc(-c3ccnc(N(C)C)n3)c12", "read-out": "binding", "tested at": "1 µM", "remaining binding [%]": 100}
{"Compound": "Cc1noc([C@H]2C[C@@H](c3ccc(C(F)(F)F)cc3)CN(C(=O)N3CCS(=O)(=O)C3)C2)n1", "read-out": "cell-free assay", "technique": "competition with immobilised ligand", "tested at": "1 µM", "remaining binding [%]": 90}
{"Compound": "CC(C)(C)c1ccc(-c2nc(CBr)nn2-c2cccc(O)c2)cc1", "read-out": "cell-free assay", "technique": "competition with immobilised ligand", "tested at": "10 µM", "remaining binding [%]": 90}
{"Compound": "c1cnn2ncc(-c3ccnc(N4CCC45COC5)n3)c2c1", "read-out": "binding", "tested at": "1 µM", "remaining binding [%]": 81}
{"Compound": "O=C(Nc1c[nH]nc1C(=O)NC1CCNCC1)c1cc(F)cc(F)c1", "read-out": "binding", "technique": "competition with immobilised ligand", "tested at": "1 µM", "remaining binding [%]": 90}
{"Compound": "C[C@@H](c1ccc(-n2cnc3c(N)ncnc32)cc1)N1CCc2nn(C)c(Cc3ccccc3)c2C1=O", "read-out": "binding", "technique": "competition with immobilised ligand", "tested at": "0.1 µM", "remaining binding [%]": 92}
{"Compound": "COc1cnc(Nc2cccc(S(N)(=O)=O)c2)nc1N1CCN(c2ccccc2)CC1", "read-out": "binding", "technique": "competition with immobilised ligand", "tested at": "1 µM", "remaining binding [%]": 83}
{"Compound": "O=C(c1ccc(Nc2ncc(Cl)c(-c3ccc(Cl)s3)n2)cc1)N1CCC(N2CCCC2)CC1", "read-out": "binding", "technique": "competition with immobilised ligand", "tested at": "1 µM", "remaining binding [%]": 15}
{"Compound": "N[C@@H]1CCN(c2nccc(-c3cnn4ncccc34)n2)C1", "read-out": "binding", "tested at": "1 µM", "remaining binding [%]": 84}
{"Compound": "CC(=O)Nc1c(C(C)=O)c(=O)n(C)c2nc(-c3ccc(Cl)cc3Cl)c(-c3ccc(Cl)cc3)cc12", "read-out": "cell-free assay", "technique": "competition with immobilised ligand", "tested at": "1 µM", "remaining binding [%]": 100}
